Activity calls are given as the source filed them. The calls are words filed in the database; no cut-off is given here.
Assays:
[1] = target: T1, Toll-like receptor 9 (Mus musculus) (UniProt Q9EQU3); assay: Agonist activity at mouse TLR9 expressed in HEK293 cells assessed as activation of NF-kappaB at 10 ug/mL by SEAP reporter gene assay; assay type: functional, cell-based
T1 sequence (whole entry): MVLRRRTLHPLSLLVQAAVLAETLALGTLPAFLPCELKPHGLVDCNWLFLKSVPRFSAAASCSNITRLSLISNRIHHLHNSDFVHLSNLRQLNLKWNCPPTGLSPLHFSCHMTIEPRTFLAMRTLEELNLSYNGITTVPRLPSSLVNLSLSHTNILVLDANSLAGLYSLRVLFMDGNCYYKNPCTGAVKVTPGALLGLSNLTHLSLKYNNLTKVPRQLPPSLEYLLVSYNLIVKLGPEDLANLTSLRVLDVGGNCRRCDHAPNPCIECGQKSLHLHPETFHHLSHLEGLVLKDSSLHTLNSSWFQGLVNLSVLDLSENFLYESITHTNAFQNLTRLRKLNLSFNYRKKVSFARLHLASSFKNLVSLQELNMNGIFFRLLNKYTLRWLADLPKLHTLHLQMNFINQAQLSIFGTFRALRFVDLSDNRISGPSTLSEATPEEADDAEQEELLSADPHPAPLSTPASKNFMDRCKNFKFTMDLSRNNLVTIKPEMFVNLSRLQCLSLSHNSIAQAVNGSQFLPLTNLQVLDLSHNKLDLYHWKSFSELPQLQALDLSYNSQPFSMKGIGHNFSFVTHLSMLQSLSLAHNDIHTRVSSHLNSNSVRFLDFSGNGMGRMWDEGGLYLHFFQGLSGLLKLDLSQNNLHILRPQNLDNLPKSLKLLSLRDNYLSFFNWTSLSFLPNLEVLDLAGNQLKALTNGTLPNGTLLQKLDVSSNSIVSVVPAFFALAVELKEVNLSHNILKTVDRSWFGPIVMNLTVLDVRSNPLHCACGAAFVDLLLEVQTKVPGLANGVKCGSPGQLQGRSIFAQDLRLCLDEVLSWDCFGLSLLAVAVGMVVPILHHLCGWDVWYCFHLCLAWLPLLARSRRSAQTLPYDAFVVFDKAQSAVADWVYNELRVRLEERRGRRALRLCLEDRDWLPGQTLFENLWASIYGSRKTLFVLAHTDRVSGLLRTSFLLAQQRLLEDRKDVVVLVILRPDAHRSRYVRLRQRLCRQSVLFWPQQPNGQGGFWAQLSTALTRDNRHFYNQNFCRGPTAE
Method in brief: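 HEK293 cells stably expressing mouse TLR9 were transiently transfected with a SEAP reporter for 6 h. Compounds were added at 10 µg/mL for 18 h. SEAP was read with Quanti-Blue substrate and expressed as fold change in NF-κB activity.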

[2] = target: T1, Toll-like receptor 9 (Mus musculus); assay: Antagonist activity at mouse TLR9 expressed in HEK293 cells assessed as inhibition of 5'-CTATCTGACGTTCTCTGT-3'-induced NF-kappaB activation by SEAP reporter gene assay; assay type: functional, cell-based
Method in brief: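 Mouse TLR9-HEK293 cells were transfected with a SEAP reporter for 6 h. They were then stimulated for 18 h with agonist (0.25 or 0.5 µg/mL) plus increasing antagonist concentrations or set agonist:antagonist ratios. Quanti-Blue read-out, reported as % NF-κB activity with agonist alone as 100%.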

Mus musculus [3] = assay: Induction of IL6 secretion in C57BL/6 mouse at 20 mg/kg, sc; assay type: functional, organism-based; parameters: dose 20 mg/kg
Method in brief: (§1)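 Female C57BL/6 mice, 6–8 weeks old (n=3), were injected sc with single compounds at 0.25 or 20 mg/kg. Serum was collected by retro-orbital bleed 2 h later and cytokines were measured by Luminex mouse 20-plex assay.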

Mus musculus [4] = assay: Induction of cytokine MIG secretion in C57BL/6 mouse at 20 mg/kg, sc; assay type: functional, organism-based; parameters: dose 20 mg/kg; method in brief: as §1
Mus musculus [5] = assay: Induction of cytokine MCP1 secretion in C57BL/6 mouse at 20 mg/kg, sc; assay type: functional, organism-based; parameters: dose 20 mg/kg; method in brief: as §1
Mus musculus [6] = assay: Induction of cytokine KC secretion in C57BL/6 mouse at 20 mg/kg, sc; assay type: functional, organism-based; parameters: dose 20 mg/kg; method in brief: as §1
Mus musculus [7] = assay: Induction of IP10 secretion in C57BL/6 mouse at 20 mg/kg, sc; assay type: functional, organism-based; parameters: dose 20 mg/kg; method in brief: as §1
Mus musculus [8] = assay: Induction of IL10 secretion in C57BL/6 mouse at 20 mg/kg, sc; assay type: functional, organism-based; parameters: dose 20 mg/kg; method in brief: as §1
Mus musculus [9] = assay: Induction of IL12 secretion in C57BL/6 mouse at 20 mg/kg, sc; assay type: functional, organism-based; parameters: dose 20 mg/kg; method in brief: as §1
Mus musculus [10] = organism: Mus musculus; assay: Inhibition of 5'-TCTGACRTTCT-X-TCTTRCAGTCT-3'-induced IL12 production in C57BL/6 mouse measured after 2 hrs of induction by ELISA; assay type: functional, organism-based
Method in brief: (§2)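 C57BL/6 mice (n=3) were given TLR9 agonist 0.25 mg/kg sc in the left flank and various antagonist doses sc in the right flank at the same time. Serum IL-12 was measured by sandwich ELISA 2 h after agonist.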

Mus musculus [11] = organism: Mus musculus; assay: Inhibition of 5'-TCTGACRTTCT-X-TCTTRCAGTCT-3'-induced IL12 production in C57BL/6 mouse at 1:4 agonist to drug ratio by ELISA; assay type: functional, organism-based; method in brief: as §2
Mus musculus [12] = assay: Inhibition of 5'-TCTGACRTTCT-X-TCTTRCAGTCT-3'-induced IL12 production in C57BL/6 mouse treated 6 hrs of induction and measured after 2 hrs at 2 mg/kg, sc; assay type: functional; conditions: C57BL/6, sc, route subcutaneous
Method in brief: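 Mice received antagonist sc at a low or high dose, then TLR9 agonist sc 6 h later. Serum IL-12 was determined 2 h after agonist administration.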

Mus musculus [13] = assay: Inhibition of 5-TCTGACRTTCT-X-TCTTRCAGTCT-3-induced IL12 production in C57BL/6 mouse treated 6 hrs of induction and measured after 2 hrs at 20 mg/kg, sc; assay type: functional; conditions: C57BL/6, sc, route subcutaneous
Mus musculus [14] = assay: Inhibition of 5-TCTGACRTTCT-X-TCTTRCAGTCT-3-induced IL12 production in C57BL/6 mouse at 20 mg/kg, sc up to 168 hrs; assay type: functional, organism-based; parameters: dose 20 mg/kg
Method in brief: (§3)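 Female C57BL/6 mice, 6-8 weeks, n = 3, given antagonist 20 mg/kg sc. TLR9 agonist at 0.25 mg/kg sc at various intervals afterward; blood taken 2 h after agonist and serum IL-12 measured by sandwich ELISA. Representative of more than six independent experiments.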

Mus musculus [15] = assay: Inhibition of 5-TCTGACRTTCT-X-TCTTRCAGTCT-3-induced IL12 production in C57BL/6 mouse at 20 mg/kg, sc up to 120 hrs; assay type: functional; conditions: C57BL/6, sc, route subcutaneous; method in brief: as §3

Question: What does the source list for `CO[C@@H]1[C@H](OP(=O)(S)OC[C@H]2O[C@@H](n3ccc(N)nc3=O)C[C@@H]2OP(=O)(S)OC[C@H]2O[C@@H](n3cnc4c(=O)[nH]c(N)nc43)C[C@@H]2OP(=O)(S)OC[C@H]2O[C@@H](n3cc(C)c(=O)[nH]c3=O)C[C@@H]2OP(=O)(S)OC[C@H]2O[C@@H](n3cc(C)c(=O)[nH]c3=O)C[C@@H]2OP(=O)(S)OC[C@H]2O[C@@H](n3ccc(N)nc3=O)C[C@@H]2OP(=O)(S)OC[C@H]2O[C@@H](n3cc(C)c(=O)[nH]c3=O)C[C@@H]2OP(=O)(S)OC[C@H]2O[C@@H](n3ccc(N)nc3=O)C[C@@H]2OP(=O)(S)OC[C@H]2O[C@@H](n3cc(C)c(=O)[nH]c3=O)C[C@@H]2OP(=O)(S)OC[C@H]2O[C@@H](n3cnc4c(=O)[nH]c(N)nc43)C[C@@H]2OP(=O)(S)OC[C@H]2O[C@@H](n3cc(C)c(=O)[nH]c3=O)C[C@@H]2O)[C@@H](COP(=O)(S)O[C@H]2[C@@H](OC)[C@H](n3cnc4c(=O)[nH]c(N)nc43)O[C@@H]2COP(=O)(S)O[C@H]2C[C@H](n3cc(C)c(=O)[nH]c3=O)O[C@@H]2COP(=O)(S)O[C@H]2C[C@H](n3ccc(N)nc3=O)O[C@@H]2COP(=O)(S)O[C@H]2C[C@H](n3cc(C)c(=O)[nH]c3=O)O[C@@H]2COP(=O)(S)O[C@H]2C[C@H](n3cnc4c(N)ncnc43)O[C@@H]2COP(=O)(S)O[C@H]2C[C@H](n3cc(C)c(=O)[nH]c3=O)O[C@@H]2COP(=O)(S)O[C@@H]2C[C@@H](n3ccc(N)nc3=O)O[C@H]2CO)O[C@H]1n1cnc2c(N)ncnc21` (stereo not given in full)?
Answer: Activity [1]: inactive; Activity [2]: Dose-dependent effect; Activity (Mus musculus [3]): inactive; Activity (Mus musculus [4]): inactive; Activity (Mus musculus [5]): inactive; Activity (Mus musculus [6]): inactive; Activity (Mus musculus [7]): inactive; Activity (Mus musculus [8]): inactive; Activity (Mus musculus [9]): inactive; Activity (Mus musculus [10]): Dose-dependent effect; Activity (Mus musculus [11]): Active; inhibition in vivo at 2 mg/kg (Mus musculus [12]): 50%; inhibition in vivo at 20 mg/kg (Mus musculus [13]): 90%; Activity (Mus musculus [14]): Active; inhibition in vivo at 20 mg/kg (Mus musculus [15]): 50%

From ChEMBL document CHEMBL1140884, “Oligodeoxyribonucleotide-based antagonists for Toll-like receptors 7 and 9” (2009)
